Most compounds without a hit are left out; they make up all but 2.3% or so of the library.
TRPC4 PAM = positive allosteric modulators of TRPC4, primary screen, cell-based, mouse TRPC4beta, HEK293 mu-opioid, Fluo-4 calcium; AID 2227, 2009; Short transient receptor potential channel 4 (Mus musculus), Q9QUQ5; DAMGO EC20, Fluo-4 Ca2+ flux; hits give high values; B-score at 10 µM; 310,000 tested, 0.42% active;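 active = B-score of calcium response area above 5 SD of library B-scores, with initial fluorescence ratio within 5 SD of library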;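 also: B-score of integrated fluorescence ratio over time as area under calcium response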
TRPC4 act = activators of mouse TRPC4 channel, primary screen, Fluo4 calcium, HEK293 TRPC4beta/mu-opioid cells; Short transient receptor potential channel 4 (Mus musculus), Q9QUQ5; Fluo4 calcium fluorescence; hits give high values; B-score at 10 µM; 310,000 tested, 0.49% active;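 active = B-score above 5 SD of library B-scores, and initial fluorescence ratio not above library mean plus 5 SD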;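 also: positive B-score marks a calcium rise read as TRPC4 activation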
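System – HEK293 cells stably co-expressing mouse TRPC4beta and mu-opioid receptor · Signal – Fluo4 calcium-sensitive dye fluorescence, kinetic, 1 Hz baseline · Benchmarks – buffer (low) and maximal DAMGO (high) · Read-out – B score of integrated fluorescence ratio per well · Incubation – dye loading 45 min room temperature, 110 s kinetic read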
TRPC6 activator = mouse TRPC6 channel activators, primary screen, cell-based, HEK293, membrane potential dye | Short transient receptor potential channel 6 (Mus musculus), Q61143 | HEK293-TRPC6 membrane potential dye fluorescence; hits give high values | B-score at 10 µM | 310,000 tested, 0.13% active | AID 2550, 2010;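 active = B-score of the integrated fluorescence ratio above library mean plus 3 SD, and starting fluorescence ratio within library mean plus 5 SD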;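 also: higher score means more depolarization so channel activation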
TRPC4 inh = inhibitors of mouse TRPC4 channel, primary screen, Fluo4 calcium, HEK293 TRPC4beta/mu-opioid cells | DAMGO-evoked Fluo4 calcium flux; hits give low values | B-score at 10 µM | 300,000 tested, 0.39% active;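 active = B-score over 3 SD under the library average, no early fluorescence shift, positive overall ratio signal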
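Material: HEK293 cells with stable TRPC4beta plus mu-opioid receptor expression / Probe or stimulus: DAMGO in two steps, submaximal then maximal / Compound: single concentration per test compound / Technique: kinetic Fluo4 fluorescence imaging of calcium influx / Read-out: per-well B score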
TRPC6 inhibitor = mouse TRPC6 channel inhibitors, primary screen, cell-based, HEK293, membrane potential dye. B-score at 10 µM. AID 2553, 2010. 310,000 tested, 1.1% active. ACh-evoked depolarization; hits give low values. Short transient receptor potential channel 6 (Mus musculus), Q61143;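 active = B-score under library mean minus 3 SD, initial fluorescence not abnormally high, positive integrated signal ratio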;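 also: B-score derived from integrated fluorescence ratio over the kinetic read; more negative B-score means stronger inhibition of depolarization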
An asterisk follows results filed as active; i = inactive.

SMILES	TRPC4 PAM	TRPC4 act	TRPC6 activator	TRPC4 inh	TRPC6 inhibitor
CSc1nnc(Cc2sc(-c3ccccc3)nc2-c2ccccc2)o1	20*	i	i	i	i
CCc1ccc(OC(C)c2nnc(SCC(=O)Nc3ncccc3C)n2C)cc1 (stereo not given)	i	i	i	i	i
CN1C(C(=O)NCc2ccco2)=CC(c2ccc(F)cc2)=NS1(=O)=O	i	i	i	i	i
CS(=O)(=O)N(CC(=O)NCc1ccc(Cl)cc1)C1CCCCC1	i	i	i	i	i
C=CCn1c(SCc2n[nH]c(=S)n2-c2ccccc2)nnc1-c1ccccc1	11*	i	i	i	i
FC(F)(F)c1ccnc(N2CCN(Cc3cnc(-c4ccccc4)[nH]3)CC2)c1	i	i	i	-7*	i
CC1CCCN(CCCNC(=O)CCn2nc(-c3ccccc3)ccc2=O)C1 (stereo not given)	11*	i	i	i	i
COc1cc(OC)cc(C(=O)NC(=S)NNC(=O)Cc2cccs2)c1	i	147*	i	i	i
CN(Cc1cccc(Cl)c1)C(=O)C1CCN(C(=O)Nc2ccccc2)CC1	i	i	i	i	i
Cc1cc(NC(=O)NN2CCOCC2)nn1-c1c(Cl)cccc1Cl	i	i	i	i	i
Cc1onc(-c2c(F)cccc2Cl)c1C(=O)N1CCN(c2ncc(Br)cn2)CC1	i	86*	i	i	i
Cc1nc2scc(-c3ccccc3)c2c(=O)n1N=C1C=CC(=O)C=C1	i	i	i	-6*	i
CN1CCN(c2ccc(NC(=O)COc3cccc4ccccc34)cc2)CC1	i	177*	i	i	i
COc1ccc(-c2nn(-c3ccccc3)cc2C(=O)N2c3ccc(C)cc3C3CN(C)CCC32)cc1 (stereo not given)	15*	i	i	i	i
COc1ccc(C2CC(=O)c3cnc(N4CCc5ccccc54)nc3C2)cc1OC (stereo not given)	i	i	i	i	i
O=C1Nc2ccc(Br)cc2/C1=C/c1ccc(C(=O)O)cc1	i	i	i	i	i
COc1cccc(-c2nc(CS(=O)(=O)CC(=O)NCCCN3CC(C)CC(C)C3)c(C)o2)c1 (stereo not given)	i	65*	i	i	i
Cc1ccc(-n2cc(CNCCc3cscn3)c(-c3ccc(F)cc3)n2)cc1	i	130*	i	i	i
COc1cccc(/C=N/NC(=O)Cn2ccnc2C)c1	i	i	i	i	i
Cc1ccc2c(c1)c1nnc(SCC(=O)Nc3ccc(N(C)C)cc3)nc1n2CC(=O)O	i	i	i	i	i
CCCn1c(Nc2ccccc2C)nc2ccccc21	i	i	i	-5*	i
COCCNc1ccc([N+](=O)[O-])cc1C(=O)NC1CCCc2ccccc21 (stereo not given)	i	i	i	i	i
O=C(Nc1ccccc1O)/C(=C\c1ccccc1)NC(=O)c1ccccc1	i	i	i	i	i
Nn1c(SCC(=O)Nc2nccs2)nnc1-c1ccccn1	i	i	i	i	i
COc1cc2ccccc2cc1C(=O)N(CCN(C)C)c1nc2c(OC)ccc(OC)c2s1	i	i	i	i	i
SMILES	TRPC4 PAM	TRPC4 act	TRPC6 activator	TRPC4 inh	TRPC6 inhibitor
Cc1cccn2c(=O)c(/C=C(\C#N)C(=O)NC3CCS(=O)(=O)C3)c(N3CCC(C(N)=O)CC3)nc12 (stereo not given)	i	i	i	i	i
CCN(CC)CCn1c(NS(=O)(=O)c2ccc(Cl)cc2)nc2ccccc21	i	65*	i	i	i
COCC(C)NC(=O)CSc1nc2ccccc2c(=O)n1CCc1ccc(S(N)(=O)=O)cc1 (stereo not given)	i	i	i	i	i
Brc1ccc2[nH]c3c(NCc4ccccn4)ncnc3c2c1	i	61*	i	i	i
C#CCCOC(=O)N1C2=NC(C(=O)OC)=C(C(=O)OC)[C@@H]3N(Cc4ccccc4)c4ccccc4[C@]23C[C@H]1C(=O)OC	10*	i	i	i	i
CCC1(C(=O)OC)CCc2c(cc(OC)c3ccccc23)C1=O (stereo not given)	i	i	i	i	i
CC(COc1ccccc1)N1CCC(CO)(Cc2ccccc2)CC1 (stereo not given)	i	i	i	-9*	i
CNC(=S)NNC(=O)c1cccn(Cc2cccc(C(F)(F)F)c2)c1=O	25*	i	i	i	i
CCOC(=O)N1CCN(S(=O)(=O)c2ccc(C(=O)NNc3nc4c(C)cc(C)cc4s3)cc2)CC1	10*	i	i	i	i
C=CCN=C1CCCc2c1[nH]c1ccc(C)cc21	i	i	i	i	i
Cc1ccccc1N1CC(=O)N(c2ccccc2C)CC1=O	i	i	i	i	i
Cc1ccc(NC(=O)c2ccc3c(c2)C(=O)N(c2cc(C)ccc2C)C3=O)nc1	i	i	i	i	i
COc1cc(CN2CCC(CO)(CCOc3ccccc3)CC2)cc(OC)c1	i	i	i	-5*	i
COCCCNC(=O)CN(CCc1ccccc1)S(=O)(=O)c1ccc(OC)cc1	i	i	i	i	i
O=C(CCCSc1nc2ccccc2[nH]1)NC(c1ccccc1)c1ccccc1	i	i	i	i	i
CCCN1CCC(NC(=S)Nc2ccc(S(N)(=O)=O)cc2)CC1	i	i	i	i	i
O=C(Nc1ccc(N2CCCC2)cc1)c1ccc(Cl)cc1Cl	i	i	i	i	i
CCOC(=O)c1c(N)n(-c2ccc(N)cc2)c2nc3ccccc3nc12	i	i	i	i	i
CN(C(=O)c1ccc(OC2CCN(CCc3ccccc3)CC2)cc1)C1CCOCC1	i	i	i	i	i
CCCOc1ccc(NC(=O)CC2C(=O)N(CC)C(=S)N2CCCN2CCN(Cc3ccccc3)CC2)cc1 (stereo not given)	10*	i	i	i	i
CC(=O)Nc1ccc(CN2CCCC(CO)(Cc3ccccc3C)C2)cc1 (stereo not given)	i	i	i	i	i
CCOC(=O)c1cnc2c(C)cccc2c1NCCc1ccc(OC)c(OC)c1	i	i	i	-6*	i

Bioassay records: PubChem BioAssay, Johns Hopkins Ion Channel Center
